Published values gathered from unrelated publications.
Compare with care: the assays were run in different laboratories.
Target: Serine/threonine-protein kinase DCLK2 (DCLK2, Homo sapiens, UniProt Q8N568)
One construct used (Q8N568 1-766): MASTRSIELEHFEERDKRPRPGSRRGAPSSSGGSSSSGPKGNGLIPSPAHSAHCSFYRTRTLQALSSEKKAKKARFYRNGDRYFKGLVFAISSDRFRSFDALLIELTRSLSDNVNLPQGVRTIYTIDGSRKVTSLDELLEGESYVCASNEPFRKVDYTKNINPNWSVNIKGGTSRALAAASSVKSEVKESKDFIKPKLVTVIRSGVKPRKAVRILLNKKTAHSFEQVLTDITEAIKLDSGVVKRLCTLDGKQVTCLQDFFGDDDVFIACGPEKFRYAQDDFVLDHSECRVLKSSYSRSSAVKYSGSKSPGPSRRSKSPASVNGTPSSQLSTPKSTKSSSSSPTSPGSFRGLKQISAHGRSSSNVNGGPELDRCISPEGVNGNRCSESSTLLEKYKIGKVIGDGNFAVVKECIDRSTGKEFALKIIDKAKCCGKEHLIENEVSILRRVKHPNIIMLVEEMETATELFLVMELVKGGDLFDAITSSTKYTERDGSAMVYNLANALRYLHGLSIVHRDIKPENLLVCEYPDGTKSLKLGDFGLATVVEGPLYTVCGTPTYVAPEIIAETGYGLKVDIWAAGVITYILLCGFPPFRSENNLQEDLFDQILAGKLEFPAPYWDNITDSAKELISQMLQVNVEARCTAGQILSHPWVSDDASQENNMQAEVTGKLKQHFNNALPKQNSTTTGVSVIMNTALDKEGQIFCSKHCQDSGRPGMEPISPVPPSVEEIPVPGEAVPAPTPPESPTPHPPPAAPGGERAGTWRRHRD

SMILES | read-out | mode | technique | concentration | endpoint | value
Cn1cc(-c2cc(F)cc(N3CCn4c(cc5c4CCCC5)C3=O)c2CO)cc(Nc2ccc(N3CCN(C4COC4)CC3)cn2)c1=O | enzyme activity | inhibitor | – | 0.1 µM | inhibition | 10%
COc1ncccc1-c1cnn2ccc(N3CCN(C(=O)OC(C)C)CC3)nc12 | binding | – | competition with immobilised ligand | 1 µM | remaining binding | 100%
CC(C)(C)c1cc(C=C(C#N)C#N)cc(Br)c1O | enzyme activity | inhibitor | – | 0.5 µM | remaining activity | 109%
Cc1nn(C)cc1-c1nc2c(N3CCN(Cc4ccc(Cl)cc4)CC3)c(Cl)cnc2[nH]1 | binding | – | competition with immobilised ligand | 1 µM | remaining binding | 100%
O=c1[nH]c2ccccc2n1C1CCN(Cc2ccc(-c3[nH]c4cc5ncnc5cc4nc3-c3ccccc3)cc2)CC1 | cell-free assay | – | – | 0.5 µM | remaining signal | 107%
Cn1cncc1[C@@](O)(COc1ccc(C#N)cc1-c1ccc(OC(F)(F)F)cc1)c1ccc(C#N)cc1 | cell-free assay | – | competition with immobilised ligand | 1 µM | remaining binding | 100%
COc1cc(Nc2ncc(F)c(Nc3ccc4c(n3)NC(=O)C(C)(C)O4)n2)cc(OC)c1OC | binding | – | competition with immobilised ligand | 10 µM | inhibition | 36%
Cn1cc(-c2cccc(N3CCc4c(sc5c4CC(C)(C)C5)C3=O)c2CO)cc(Nc2ccncn2)c1=O | enzyme activity | inhibitor | – | 1 µM | inhibition | 3%
Nc1ncc(-c2nc(N3CCOCC3)nc(N3CCOCC3)n2)c(C(F)F)n1 | binding | – | competition with immobilised ligand | 10 µM | remaining binding | 86%
N#CC1(c2ccccn2)CCN(Cc2cc(C(=O)O)c(=O)n3ccccc23)CC1 | cell-free assay | – | competition with immobilised ligand | 1 µM | remaining binding | 100%
